High-throughput results: PubChem BioAssay, several laboratories
EP2 antag: EP2 receptor (human) inhibition; P43116; C6 glioma cells expressing human EP2, cAMP TR-FRET; cells stimulated with saturating PGE2; inhibition, % at 25 µM; 260,000 tested, 0.52% active; AID 1422;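 active = percent inhibition above 40 after rounding to a whole number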;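 note: rat C6 glioma host cells with rolipram phosphodiesterase inhibitor present; the protocol text gives 20 µM as final concentration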
GPR7 antagonist: blocks human GPR7 receptor signaling. P48145. GPR7-expressing cells, fluorescence antagonist assay. inhibition, % at 4.4 µM. 290,000 tested, 1.1% active. AID 1861; in the data active = inhibition above about 16%, passing the limit was not always enough;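 note: cells stimulated with the agonist NPW; 0% = agonist with vehicle and 100% = vehicle without agonist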
Target sequence (P48145 whole entry, looked up): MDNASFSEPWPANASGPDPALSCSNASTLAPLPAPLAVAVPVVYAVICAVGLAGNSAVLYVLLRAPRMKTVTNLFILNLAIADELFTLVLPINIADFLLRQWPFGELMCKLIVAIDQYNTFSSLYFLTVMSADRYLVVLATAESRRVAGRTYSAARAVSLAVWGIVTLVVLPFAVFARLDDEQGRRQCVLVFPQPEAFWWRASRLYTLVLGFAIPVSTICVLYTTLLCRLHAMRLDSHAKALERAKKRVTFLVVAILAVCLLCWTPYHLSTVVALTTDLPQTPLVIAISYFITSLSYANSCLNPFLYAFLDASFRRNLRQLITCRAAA
CHO parental Ca: counter-screen for OX1R antagonists: effect in parental CHO cells | parental CHO-K1, ATP-induced calcium, Fluo-8 fluorescence | inhibition, % at 5.6 µM | 330,000 tested, 0.63% active;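 active = inhibition above that plate's mean sample inhibition plus 3 SD, cut at about 26% in these data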;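 note: 0% = ATP-challenged DMSO wells and 100% = DMSO wells without ATP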
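Assay system – parental CHO cells · Reagent – ATP stimulus · Detection – intracellular calcium via Fluo-8 no-wash fluorescent dye · Evaluation – percent inhibition of ATP-evoked calcium rise, normalized to controls · Controls – ATP wells versus no-ATP DMSO wells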
OX1R antag-1: OX1R (human) antagonism. O43613. OX1R-expressing cells, FRET antagonist read-out. inhibition, % at 6.6 µM. 330,000 tested, 1.8% active; in the data active = inhibition mostly above about 38%, no sharp cut-off; inactive = mostly below about 40%;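 note: 0% = agonist challenge alone and 100% = reference antagonist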
OX1R antag-2: human HCRTR1 antagonism. CHO/OX1R cells, Fluo-8 calcium fluorescence, orexin A. O43613. 330,000 tested, 0.43% active. inhibition, % at 5 µM;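 active = inhibition above its plate's threshold, mean inhibition of all tested compounds on the plate plus 3 SD, cut at about 37% in these data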;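 note: 0% = orexin A challenge wells and 100% = SB-334867-A antagonist wells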
EP2 mod: modulates human prostaglandin E2 receptor EP2 signaling | induction, % at 25 µM | EP2-expressing cells, cAMP HTRF FRET, PGE2 co-stimulation | P43116 | 260,000 tested, 0.83% active;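 active = compounds whose cAMP rise, as percent of the full-agonist control response, exceeds 60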;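 note: rat C6 glioma line stably carrying human EP2 under a CMV promoter; the protocol text gives 20 µM as final concentration; 100% = response of wells given 1 µM PGE2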
Active calls of the source: *; · = no result given. Only some compounds are listed: those with a hit (about 3.7% of all), similar ones and a draw of the others.

SMILES	EP2 antag	GPR7 antagonist	CHO parental Ca	OX1R antag-1	OX1R antag-2	EP2 mod
CC(Sc1nc(N)cc(=O)[nH]1)C(=O)Nc1sc2c(c1C#N)CCCC2 (stereo unspecified)	9	-2	34*	11	31	-26
CCOC(=O)c1[nH]c(C)c(/C(O)=C2\C(=O)C(=O)N(CCN(C)C)C2c2ccc(C)o2)c1C (stereo unspecified)	5	2	-5	13	-19	7
N=c1c(C(=O)NCCc2ccccc2)cc2c(=O)n3ccccc3nc2n1CCCO	13	·	·	·	·	-21
COc1ccccc1NC(=S)NCc1ccco1	19	0	-6	11	-9	32
CCn1nc(C)c(Br)c1C(=O)Sc1ccccc1Cl	10	-13	3	13	-14	68*
CCCc1nc(SCC(=O)Nc2nc(C)c(C)s2)c2ccccc2n1	8	·	·	·	·	63*
O=C(N/N=C/c1cc([N+](=O)[O-])ccc1Cl)c1ccc2nc[nH]c2c1	19	1	4	62*	-3	7
C=C(C)Cc1c(C)c(C#N)c2nc3ccccc3n2c1NCCCN(C)C	12	5	-19	5	-26	4
O=C(CN1CCOCC1)Nc1nc2ccc([N+](=O)[O-])cc2s1	5	-9	-13	62*	-40	12
O=S(=O)(Cc1ccccc1)Nc1ccccc1	·	2	4	17	-9	·
O=C(NCc1ccncc1)C(=O)C1C(=O)Nc2ccccc21 (stereo unspecified)	7	-2	2	28	10	17
COc1ccccc1CNc1ncccc1[N+](=O)[O-]	·	-9	-7	1	-20	·
O=C1c2cccc3cccc(c23)C(=O)N1c1ccc(O)cc1	·	-10	2	14	-19	·
CCOC(=O)CSC1=NC(=O)/C(=C\c2ccc(Cl)cc2)S1	8	-9	-5	72*	5	-12
COCCn1c(NCCN(C)C)nc2c1c(=O)[nH]c(=O)n2C	23	·	·	·	·	-20
O/N=C/c1ccc(-c2cc(Cl)ccc2Cl)o1	9	-6	6	30	-15	32
CSc1nnc2n(-c3ccc(C)cc3)c(=O)c3c4c(sc3n12)COC(C(C)C)C4 (stereo unspecified)	10	8	-15	23	-15	17
CCC(=O)N1c2ccc(-c3csc(NC(=O)c4ccccc4Cl)n3)cc2CC1C (stereo unspecified)	94*	·	·	·	·	27
O=C1c2ccccc2C(=O)c2c([N+](=O)[O-])ccc(O)c21	9	-8	-9	4	-21	-77
C/C(=N\OCC(=O)NC(C)C)c1cccs1	8	6	13	5	-15	7
COc1ccccc1C(=O)NC(=Nc1nc2ccccc2o1)NC(=O)c1ccccc1OC	27	-2	48*	36*	82*	-7
Cn1nc(-c2ccc(Cl)cc2)nc2c(=O)n(C)c(=O)nc1-2	29	-22	-24	91*	-16	-64
O=C(N/N=C/c1ccc([N+](=O)[O-])s1)c1cccc(Br)c1	6	1	3	12	-10	-44
CCCN1C(=O)/C(=C/c2ccc(N3CCCC3)c(C)c2)NC1=S	0	4	87*	22	93*	-2
CS(=O)(=O)Nc1cccc(C2=NN(S(=O)(=O)c3ccc(F)cc3)C(c3cccs3)C2)c1 (stereo unspecified)	1	19*	-3	16	0	3
SMILES	EP2 antag	GPR7 antagonist	CHO parental Ca	OX1R antag-1	OX1R antag-2	EP2 mod
COCCN(CCOC)S(=O)(=O)c1ccc(C(=O)NCCCN2CCOCC2)cc1	-3	2	56*	13	42	15
CC(=O)Nc1ccc(NC(=O)C(NS(=O)(=O)c2cccc3nsnc23)C(C)C)cc1 (stereo unspecified)	·	-4	-12	56*	-25	·
O=C(O)c1ccc(N/N=C/c2cn(Cc3ccccc3F)c3ccccc23)cc1	5	-11	13	5	8	87*
COc1ccc(Cl)cc1NC(=O)CSc1nnc2c(C)cc3ccc(C)cc3n12	10	·	·	·	·	-4
CCN(CC)S(=O)(=O)c1ccc2c3c(cccc13)C(=O)N2	12	0	-1	25	-5	26
COc1cc(/C=N/Nc2snc(SC)c2C#N)cc(OC)c1OC	15	-13	-8	37	-14	-30
Nn1c(Nc2ccccc2)nc2sc3c(c2c1=O)CCCC3	5	-11	-20	15	-32	-19
CCn1c(SCC(=O)Nc2ccc3c(c2)OCCO3)nnc1-c1c[nH]c2ccccc12	12	-11	-16	38*	-10	-37
O=C(C1CCCN1S(=O)(=O)c1cccc2cccnc12)N1CCc2ccccc21 (stereo unspecified)	10	-2	-2	47*	-6	-2
CCOC(=O)/C(=C\C=C1/Sc2cc(OCC)c(OCC)cc2N1CC)C(C)=O	10	11	69*	9	91*	20
NC(=O)C(CC(=O)O)NC(=O)[C@@H]1CCOc2c(I)cc([N+](=O)[O-])cc2C(=O)N[C@@H](CCC(=O)O)C(=O)N[C@@H](CO)C(=O)N1 (stereo partly specified)	7	-6	-4	70*	2	25
Cc1ccc(SCN2CCCCC2)cc1 (tested in a mixture with another compound)	52*	·	·	·	·	26
CC(C)CCOc1cccc(OCC(=O)Nc2ccncc2)c1	·	21	59*	44	55*	·
COCCN(CC(=O)Nc1ccccc1C(F)(F)F)C(=O)/C=C/c1ccc2ccccc2n1	·	·	-16	53*	30	·
COCc1cc(C)nc2sc(C(=O)N3CCCCC3)c(N)c12	5	3	-17	5	3	22
O=C(COc1cccnc1[N+](=O)[O-])NCc1ccc2c(c1)OCO2	8	-3	0	12	0	14
Cc1c(C(=O)CN2CCSCC2)c2ccccc2n1C	6	-5	-21	33	-26	10
CN1Cc2c(N3CCOCC3)nc3sc(C(=O)c4ccc(Br)cc4)c(N)c3c2CC1(C)C	19	44*	35*	5	5	-49
COc1cccc(NC(=O)Cn2c3ccc(OC)cc3c3nc4n(c(=O)c32)CCS4)c1	·	12	-18	-1	-14	·
CC(C)CCNc1nc2ccccc2nc1NS(=O)(=O)c1cccs1	7	-6	-8	31	-13	-8
COc1cccc(C(CC(=O)Nc2cccc3ccccc23)NC(=O)c2ccccc2)c1 (stereo unspecified)	3	-11	-2	35*	-15	-11
COc1ccc(-c2cc(C(=O)OC(C)C(=O)Nc3c(C)n(C)n(-c4ccccc4)c3=O)c3ccccc3n2)cc1 (stereo unspecified)	8	0	-21	62*	-1	7
Cc1cc(-c2c(C(=O)N3CCOCC3)c(C)nn2-c2ccccc2)no1	7	2	-16	1	-10	6
O=C(Nc1ccccc1Cl)N1CCCN(c2nc(-c3ccccc3)ns2)CC1	14	-19	1	74*	15	-51
